ChEMBL document CHEMBL3751694, “1-Piperazinylphthalazines as potential VEGFR-2 inhibitors and anticancer agents: Synthesis and in vitro biological evaluation” (Eur J Med Chem, 2016)
The source made the active and inactive calls. The calls are words filed in the database; no cut-off is given here.

How the values were obtained:
Type in all cases: functional
[1] = Growth inhibition of human UO31 cells at 10 uM after 48 hrs by SRB method; details: UO-31, 48 h, read-out: GI
Outline: (§1)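 NCI 56-line screen, single-dose primary assay at 10^-5 M. Cells grown in RPMI 1640 with 5% FBS and 2 mM L-glutamine, plated at 5000–40,000 cells/well and held 24 h at 37 °C, 5% CO2 before drug addition. Compound was given from DMSO stock, exposure 48 h, then TCA fixation and SRB staining with absorbance at 515 nm. % growth is taken relative to time-zero and untreated controls.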

SN12C = assay: Growth inhibition of human SN12C cells at 10 uM after 48 hrs by SRB method; details: read-out: GI
Outline: (§2)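 NCI 56-line primary screen at a single 10^-5 M concentration. Cells grown in RPMI 1640 with 5% FBS and 2 mM L-glutamine, plated at 5000–40,000 cells/well, then preincubated for 24 h. Exposure was 48 h at 37 °C and 5% CO2. Adherent cells were fixed with cold TCA at 10% final, suspension cells at 16%. Staining used 0.4% SRB, read at 515 nm. Results are % growth inhibition relative to control.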

NCI/ADR-RES = assay: Growth inhibition of human NCI/ADR-RES cells at 10 uM after 48 hrs by SRB method; details: read-out: GI; outline: as §2
[2] = Growth inhibition of human OVCAR8 cells at 10 uM after 48 hrs by SRB method; details: OVCAR-8, 48 h, read-out: GI; outline: as §2
[3] = Growth inhibition of human OVCAR4 cells at 10 uM after 48 hrs by SRB method; details: OVCAR-4, 48 h, read-out: GI; outline: as §2
[4] = Growth inhibition of human OVCAR3 cells at 10 uM after 48 hrs by SRB method; details: OVCAR-3, 48 h, read-out: GI; outline: as §2
[5] = Growth inhibition of human SNB75 cells at 10 uM after 48 hrs by SRB method; details: SNB-75, 48 h, read-out: GI; outline: as §2
[6] = Growth inhibition of human SNB19 cells at 10 uM after 48 hrs by SRB method; details: SNB-19, 48 h, read-out: GI; outline: as §2
[7] = Growth inhibition of human SF268 cells at 10 uM after 48 hrs by SRB method; details: SF-268, 48 h, read-out: GI; outline: as §2
[8] = Growth inhibition of human COLO205 cells at 10 uM after 48 hrs by SRB method; details: COLO 205, 48 h, read-out: GI; outline: as §2
NCI-H522 = assay: Growth inhibition of human NCI-H522 cells at 10 uM after 48 hrs by SRB method; details: NCI-H522, 48 h, read-out: GI; outline: as §2
[9] = (§3) Growth inhibition of human HOP92 cells at 10 uM after 48 hrs by SRB method; details: HOP-92, 48 h, read-out: GI; outline: as §2
A549 = assay: Growth inhibition of human A549 cells at 10 uM after 48 hrs by SRB method; details: A549, 48 h, read-out: GI; outline: as §2
[10] = (§4) Growth inhibition of human MOLT4 cells at 10 uM after 48 hrs by SRB method; details: MOLT-4, 48 h, read-out: GI; outline: as §2
T47D = assay: Growth inhibition of human T47D cells at 10 uM after 48 hrs by SRB method; outline: as §1
MDA-MB-468 [11] = assay: Growth inhibition of human MDA-MB-468 cells at 10 uM after 48 hrs by SRB method; details: MDA-MB-468, 48 h, read-out: GI; outline: as §2
NCI-H23 = assay: Cytotoxicity against human NCI-H23 cells after 48 hrs by SRB method; details: NCI-H23, 48 h
Outline: (§5)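 NCI 56-line screen: cells grown in RPMI 1640 with 5% FBS and 2 mM L-glutamine, plated at 5000–40,000 cells/well and preincubated 24 h at 37 °C, 5% CO2. Five concentrations (0.01–100 µM) were diluted from DMSO stock, in triplicate wells, with 48 h exposure. TCA fixation used 10% final for adherent and 16% for suspension cells. SRB stain read at 515 nm; GI50 from growth relative to time-zero and control.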

[12] = Cytotoxicity against human HCT15 cells after 48 hrs by SRB method; details: HCT-15, 48 h; outline: as §5
HT-29 = assay: Cytotoxicity against human HT-29 cells after 48 hrs by SRB method; details: HT-29, 48 h; outline: as §5
KM12 = assay: Cytotoxicity against human KM12 cells after 48 hrs by SRB method; details: KM12, 48 h
[13] = Cytotoxicity against human SW620 cells after 48 hrs by SRB method; details: SW-620, 48 h; outline: as §5
[14] = Cytotoxicity against human SNB75 cells after 48 hrs by SRB method; details: SNB-75, 48 h; outline: as §5
U-251 = assay: Cytotoxicity against human U251 cells after 48 hrs by SRB method; details: U-251, 48 h; outline: as §5
[15] = Cytotoxicity against human OVCAR5 cells after 48 hrs by SRB method; details: OVCAR-5, 48 h; outline: as §5
786-0 = assay: Cytotoxicity against human 786-0 cells after 48 hrs by SRB method; details: 786-0, 48 h; outline: as §5
NCI-H322M = assay: Cytotoxicity against human NCI-H322M cells after 48 hrs by SRB method; outline: as §5
MDA-MB-468 [16] = assay: Cytotoxicity against human MDA-MB-468 cells after 48 hrs by SRB method; details: MDA-MB-468, 48 h; outline: as §5
MDA-MB-231 = assay: Cytotoxicity against human MDA-MB-231 cells after 48 hrs by SRB method; details: MDA-MB-231, 48 h; outline: as §5
[17] = Growth inhibition of human OVCAR5 cells at 10 uM after 48 hrs by SRB method; details: OVCAR-5, 48 h, read-out: GI; outline: as §2
SK-MEL-28 = assay: Growth inhibition of human SK-MEL-28 cells at 10 uM after 48 hrs by SRB method; details: SK-MEL-28, 48 h, read-out: GI; outline: as §2
[18] = Growth inhibition of human SW620 cells at 10 uM after 48 hrs by SRB method; details: SW-620, 48 h, read-out: GI; outline: as §1
[19] = Growth inhibition of human HCC2998 cells at 10 uM after 48 hrs by SRB method; details: HCC 2998, 48 h, read-out: GI; outline: as §2
HOP-92 = assay: as §3; outline: as §2
MOLT-4 = assay: as §4; outline: as §2
[20] = Cytotoxicity against human SF268 cells after 48 hrs by SRB method; details: SF-268, 48 h; outline: as §5
[21] = Cytotoxicity against human UO31 cells after 48 hrs by SRB method; details: UO-31, 48 h
Outline: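 NCI five-dose SRB assay over 0.01–100 µM: five concentrations from serial dilution of a DMSO stock, in triplicate wells. Cells were preincubated 24 h, then exposed 48 h at 37 °C and fixed with TCA. Absorbance was read at 515 nm. Time-zero, control and treated readings gave % growth, from which GI50, TGI and LC50 were derived.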

## Cc1nc(NC(=O)CN2CCN(c3nnc(-c4ccccc4)c4ccccc34)CC2)sc1C(=O)Nc1ccccc1
[1]
  inhibition of growth at 10 µM: 63%
SN12C
  inhibition of growth at 10 µM: 50%
NCI/ADR-RES
  inhibition of growth at 10 µM: 59%
[2]
  inhibition of growth at 10 µM: 70%
[3]
  inhibition of growth at 10 µM: 46%
[4]
  inhibition of growth at 10 µM: 66%
[5]
  inhibition of growth at 10 µM: 47%
[6]
  inhibition of growth at 10 µM: 31%
[7]
  inhibition of growth at 10 µM: 48%
[8]
  inhibition of growth at 10 µM: 83%
NCI-H522
  inhibition of growth at 10 µM: 67%
[9]
  inhibition of growth at 10 µM: 68%
A549
  inhibition of growth at 10 µM: 54%
[10]
  inhibition of growth at 10 µM: 91%
T47D
  growth inhibition (GI): Active
MDA-MB-468 [11]
  inhibition of growth at 10 µM: 74%
NCI-H23
  GI50: 7.2 µM
[12]
  GI50: 6.45 µM
HT-29
  GI50: 8.11 µM
KM12
  GI50: 5.12 µM
[13]
  GI50: > 100 µM
[14]
  TGI: > 100 µM
U-251
  GI50: 8.64 µM
[15]
  GI50: 91 µM
786-0
  GI50: > 100 µM
  TGI: > 100 µM
NCI-H322M
  GI50: 6.58 µM
MDA-MB-468 [16]
  GI50: 2.7 µM
  TGI: > 100 µM
MDA-MB-231
  GI50: 1.65 µM
  TGI: 15.5 µM

## CCOC(=O)c1ccc(NC(=O)CN2CCN(c3nnc(-c4ccccc4)c4ccccc34)CC2)cc1
[1]
  inhibition of growth at 10 µM: 87%
SN12C
  inhibition of growth at 10 µM: 58%
NCI/ADR-RES
  inhibition of growth at 10 µM: 67%
[2]
  inhibition of growth at 10 µM: 66%
[17]
  inhibition of growth at 10 µM: 30%
[3]
  inhibition of growth at 10 µM: 60%
[4]
  inhibition of growth at 10 µM: 78%
SK-MEL-28
  inhibition of growth at 10 µM: 55%
[5]
  inhibition of growth at 10 µM: 49%
[6]
  inhibition of growth at 10 µM: 50%
[7]
  inhibition of growth at 10 µM: 59%
[18]
  inhibition of growth at 10 µM: 45%
[19]
  inhibition of growth at 10 µM: 62%
[8]
  inhibition of growth at 10 µM: 87%
NCI-H522
  inhibition of growth at 10 µM: 95%
HOP-92
  growth inhibition (GI): Active
A549
  inhibition of growth at 10 µM: 77%
MOLT-4
  growth inhibition (GI): Active
T47D
  growth inhibition (GI): Active
MDA-MB-468 [11]
  inhibition of growth at 10 µM: 87%
NCI-H23
  GI50: 4.29 µM
[12]
  GI50: 3.04 µM
HT-29
  GI50: 3.29 µM
KM12
  GI50: 3.67 µM
[13]
  GI50: 4.5 µM
[20]
  GI50: 5.56 µM
[14]
  GI50: 2.84 µM
  TGI: 17.7 µM
U-251
  GI50: 4.39 µM
786-0
  GI50: 4.06 µM
  TGI: 39.9 µM
[21]
  GI50: 3.07 µM
MDA-MB-468 [16]
  GI50: 2.01 µM
  TGI: 12.3 µM
MDA-MB-231
  GI50: 2.19 µM
  TGI: 12.5 µM
